For series [1], the system named is Heart. Description: Biodistribution in Sprague-Dawley rat heart at 2.2 MBq/120 uL, iv after 120 mins by gamma counting. In kind it is ADME, organism-based. The note with it: in vivo, 2 h. The method, boiled down: (§1)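 Adult male SD rats, isoflurane (2-3%)/oxygen anesthesia, tail-vein injection of ~2.2 MBq/120 μL tracer in 10% ethanol in saline; euthanized under anesthesia at the stated time (n = 4 per time point). Brain dissected into regions, remainder kept for total brain; organs, blood, bone collected and weighed, gamma-counted against a standard dilution of injectate; %ID/g calculated.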

In series [2] the test system is Rattus norvegicus. Description: Biodistribution in Sprague-Dawley rat total brain at 2.2 MBq/120 uL, iv after 120 mins by gamma counting. In kind it is ADME, organism-based. Particulars: in vivo, 2 h; call rule not given here. The method, boiled down: as §1
Series [3] concerns Spleen. Description: Biodistribution in Sprague-Dawley rat spleen at 2.2 MBq/120 uL, iv after 5 mins by gamma counting. The note with it: in vivo. It counts as ADME, organism-based. The method, boiled down: as §1
For series [4], the system named is Striatum. Description: Biodistribution in Sprague-Dawley rat striatum at 2.2 MBq/120 uL, iv after 60 mins by gamma counting. It counts as ADME, organism-based. The note with it: in vivo, 1 h. A digest of the protocol:
as §1

Series [5] relates to Pancreas. Description: Biodistribution in Sprague-Dawley rat pancreas at 2.2 MBq/120 uL, iv after 60 mins by gamma counting. The note with it: in vivo, 1 h. In kind it is ADME, organism-based. The method, boiled down:
as §1

Series [6] has as its system Hippocampus. Description: Biodistribution in Sprague-Dawley rat hippocampus at 2.2 MBq/120 uL, iv after 5 mins by gamma counting. In kind it is ADME, organism-based. The note with it: in vivo. A digest of the protocol: as §1
Series [7] concerns Liver. Description: Biodistribution in Sprague-Dawley rat liver at 2.2 MBq/120 uL, iv after 60 mins by gamma counting. Particulars: in vivo, 1 h. It counts as ADME, organism-based. The method, boiled down:
as §1

Series [8] relates to Lung. Description: Biodistribution in Sprague-Dawley rat lung at 2.2 MBq/120 uL, iv after 60 mins by gamma counting. The note with it: in vivo, 1 h. It counts as ADME, organism-based. A digest of the protocol:
as §1

Series [9] deals with Rattus norvegicus. Description: Biodistribution in Sprague-Dawley rat total brain at 2.2 MBq/120 uL, iv after 60 mins by gamma counting. It counts as ADME, organism-based. Particulars: in vivo, 1 h. The method, boiled down:
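Injected by tail vein in 10% ethanol in saline into adult male SD rats under 2-3% isoflurane/oxygen anesthesia. Rats were killed under anesthesia, n = 4 per time point. Total brain and other tissues were weighed and gamma-counted against a standard dilution of the injectate. Values are %ID/g.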

Series [10] deals with Liver. Description: Biodistribution in Sprague-Dawley rat liver at 2.2 MBq/120 uL, iv after 120 mins by gamma counting. The note with it: in vivo, 2 h. In kind it is ADME, organism-based. A digest of the protocol: as §1
In series [11] the test system is Striatum. Description: Biodistribution in Sprague-Dawley rat striatum at 2.2 MBq/120 uL, iv after 30 mins by gamma counting. It counts as ADME, organism-based. The note with it: in vivo, 0.5 h. The method, boiled down:
as §1

Series [12] relates to Kidney. Description: Biodistribution in Sprague-Dawley rat kidney at 2.2 MBq/120 uL, iv after 60 mins by gamma counting. It counts as ADME, organism-based. The note with it: in vivo, 1 h. A digest of the protocol: as §1
Series [13] concerns Rattus norvegicus. Description: Biodistribution in Sprague-Dawley rat fat at 2.2 MBq/120 uL, iv after 120 mins by gamma counting. It counts as ADME, organism-based, Adipose tissue. The note with it: in vivo, 2 h. A digest of the protocol: as §1
In series [14] the test system is Blood. Description: Biodistribution in Sprague-Dawley rat blood at 2.2 MBq/120 uL, iv after 120 mins by gamma counting. It counts as ADME, organism-based. Particulars: in vivo, 2 h. A digest of the protocol: as §1
A short description of series [15]: Drug uptake in cynomolgus monkey striatum at 296 to 410 MBq administered via venous catheter after 120 mins by microPET imaging. The note with it: in vivo, iv, 2 h. It counts as ADME, Macaca fascicularis. The method, boiled down: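 Male cynomolgus monkeys (6-8 kg) were fasted 12 h, induced with ketamine/glycopyrrolate i.m., then kept on 0.75-2.0% isoflurane at 37 °C. After a transmission scan for attenuation correction, a 2 h dynamic microPET scan was acquired. Framing was 3×1, 4×2, 3×3, 20×5 min. Striatal uptake was read as SUV from time-activity curves, with cerebellum as reference.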

Series [16] relates to Cortex. Description: Biodistribution in Sprague-Dawley rat cortex at 2.2 MBq/120 uL, iv after 5 mins by gamma counting. It counts as ADME, organism-based. Particulars: in vivo. The method, boiled down:
as §1

For series [17], the system named is Spleen. Description: Biodistribution in Sprague-Dawley rat spleen at 2.2 MBq/120 uL, iv after 30 mins by gamma counting. It counts as ADME, organism-based. Particulars: in vivo, 0.5 h. A digest of the protocol:
as §1

For series [18], the system named is Spleen. Description: Biodistribution in Sprague-Dawley rat spleen at 2.2 MBq/120 uL, iv after 60 mins by gamma counting. It counts as ADME, organism-based. Particulars: in vivo, 1 h. A digest of the protocol:
as §1

On to `O=C(c1ccc(F)cc1)C1CCN(C2Cc3c(cccc3OCC[18F])CC2O)CC1` (single isomer, unassigned; (-)), for which the Drug uptake in [1] stood at 0.336 % ID/g; in series [2] it was 0.409 % ID/g; in series [3] it was 1.265 % ID/g; in series [4], 0.819 % ID/g; in [5] it was 1.324 % ID/g; in [6], 0.645 % ID/g. In addition, the Drug uptake in [7] is on record as 0.456 % ID/g; in [8], 0.738 % ID/g; in [9], 0.425 % ID/g; in series [10], 0.382 % ID/g; in series [11] it was 0.886 % ID/g; in series [12], 0.604 % ID/g. For the same molecule, the Drug uptake is 0.56 % ID/g in [13]; 0.356 % ID/g in [14]; “Not Active” in series [15]; 0.777 % ID/g in [16]; 0.685 % ID/g in series [17]; 0.505 % ID/g in series [18].

Values taken from ChEMBL document CHEMBL3596119, “Synthesis and biological characterization of a promising F-18 PET tracer for vesicular acetylcholine transporter” (Bioorg Med Chem, 2015).
